Calls of active or inactive are those of the source. The calls are words filed in the database; no cut-off is given here.
Assays:
[1] = test system: MCF7; assay: Cytotoxicity against human MCF7 cells assessed as growth inhibition at 25 ug/ml after 24 hrs by SRB assay; format: functional
In short: (§1)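 MCF-7 (ATCC) kept in RPMI-1640 with penicillin/streptomycin and FBS, used at 90% confluence and seeded at 5×10^4–10^5 cells/well. Exposed to 5, 12.5, 25 or 50 µg/mL of compound in DMSO for 24, 48 or 72 h, with vehicle-treated controls and 6 wells per concentration. Cells fixed in cold TCA and stained with 0.4% SRB; dye taken up in 10 mM Tris pH 10.5 and read at 564 nm. Result given as % growth inhibition versus control.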

[2] = test system: MCF7; assay: Cytotoxicity against human MCF7 cells assessed as growth inhibition at 25 ug/ml after 48 hrs by SRB assay; format: functional, cell-based; in short: as §1
[3] = test system: MCF7; assay: Reduction in CYP19 mRNA expression in human MCF7 cells by RT-PCR relative to control; format: functional, cell-based
In short: (§2)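 RNA taken from MCF-7 cells after 48 h treatment in the cytotoxicity study, then oligo(dT)-primed reverse transcription (25 °C 10 min, 42 °C 1 h). Semi-quantitative PCR run with VEGF 40 cycles (59 °C annealing), CYP19 50 cycles (60 °C), hAP-2γ 20 cycles (65 °C) and β-actin 40 cycles (60 °C). Gel band intensity expressed as a ratio to β-actin; P<0.05.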

[4] = test system: MCF7; assay: Cytotoxicity against human MCF7 cells assessed as growth inhibition at 50 ug/ml after 48 hrs by SRB assay; format: functional, cell-based; in short: as §1
[5] = test system: MCF7; assay: Cytotoxicity against human MCF7 cells assessed as growth inhibition after 48 hrs by SRB assay; format: functional, cell-based; settings: MCF7, 48 h; in short: as §1
[6] = test system: MCF7; assay: Reduction in VEGF mRNA expression in human MCF7 cells by RT-PCR relative to control; format: functional, cell-based; in short: as §2
[7] = test system: MCF7; assay: Cytotoxicity against human MCF7 cells assessed as growth inhibition after 72 hrs by SRB assay; format: functional, cell-based; settings: MCF7, 72 h; in short: as §1
[8] = test system: MCF7; assay: Cytotoxicity against human MCF7 cells assessed as growth inhibition at 50 ug/ml after 24 hrs by SRB assay; format: functional, cell-based; in short: as §1
[9] = test system: MCF7; assay: Cytotoxicity against human MCF7 cells assessed as growth inhibition after 24 hrs by SRB assay; format: functional, cell-based; settings: MCF7, 24 h; in short: as §1
[10] = test system: MCF7; assay: Cytotoxicity against human MCF7 cells assessed as growth inhibition at 12.5 ug/ml after 48 hrs by SRB assay; format: functional, cell-based; in short: as §1
[11] = test system: MCF7; assay: Reduction in AP-2 gamma mRNA expression in human MCF7 cells by RT-PCR relative to control; format: functional, cell-based; in short: as §2
[12] = test system: MCF7; assay: Cytotoxicity against human MCF7 cells assessed as growth inhibition at 5 ug/ml after 72 hrs by SRB assay relative to control; format: functional; in short: as §1
[13] = test system: MCF7; assay: Cytotoxicity against human MCF7 cells assessed as growth inhibition at 12.5 ug/ml after 24 hrs by SRB assay; format: functional; in short: as §1
[14] = test system: MCF7; assay: Cytotoxicity against human MCF7 cells assessed as growth inhibition at 12.5 ug/ml after 72 hrs by SRB assay; format: functional; settings: MCF7, 72 h, read-out: GI; in short: as §1
[15] = test system: MCF7; assay: Cytotoxicity against human MCF7 cells assessed as growth inhibition at 5 ug/ml after 48 hrs by SRB assay; format: functional, cell-based; in short: as §1

| Compound | growth inhibition (GI) [1] | growth inhibition (GI) [2] | Activity [3] | growth inhibition (GI) [4] | IC50 [5] [µM] | Activity [6] | IC50 [7] [µM] | growth inhibition (GI) [8] | IC50 [9] [µM] | growth inhibition (GI) [10] | Activity [11] | growth inhibition (GI) [12] | growth inhibition (GI) [13] | inhibition of growth at 25 µg/mL ([1]; MCF7, 24 h, read-out: GI) [%] | inhibition of growth at 12.5 µg/mL ([13]; MCF7, 24 h, read-out: GI) [%] | inhibition of growth at 12.5 µg/mL [14] [%] | inhibition of growth at 5 µg/mL ([12]; MCF7, 72 h, read-out: GI) [%] | growth inhibition (GI) [15] |
| --- | --- | --- | --- | --- | --- | --- | --- | --- | --- | --- | --- | --- | --- | --- | --- | --- | --- | --- |
| CC(=O)O[C@H]1CC[C@@]2(C)[C@@H](CC[C@@H]3[C@@H]2CC[C@]2(C)/C(=N/C4CCNN=C4O)CC[C@@H]32)C1 (stereo partly specified) | Active | Active | Active | Active | 9.9 | Active | 11.5 | Active | 18.5 | Active | Active | Active | – | – | – | – | – | – |
| C[C@]12CC[C@H]3[C@@H](CCC4=CC(=O)CC[C@@]43C)[C@@H]1CC[C@@H]2n1c(=S)n(-c2ccccc2)c(=O)c2cc(F)ccc21 | Active | Active | Active | Active | 11.5 | Active | 16 | Active | 17.7 | – | Active | Active | – | – | – | – | – | – |
| C[C@]12CC[C@H](O)C[C@@H]1CC[C@@H]1[C@@H]2CC[C@@]2(C)[C@H]1CC[C@]21OC1C(=O)c1ccccc1 (stereo partly specified) | Active | Active | Active | Active | 7.3 | Active | 17.3 | Active | 17.1 | Active | Active | Active | Active | – | – | – | – | – |
| C[C@]12CC[C@H]3[C@@H](CCC4=C[C@]5(CC[C@@]43C)OC5C(=O)c3ccccc3)[C@@H]1CC[C@@H]2O (stereo partly specified) | Active | inactive | Active | Active | 16 | Active | 12 | Active | 15.1 | – | Active | Active | Active | – | – | – | – | – |
| C[C@]12CC[C@H]3[C@@H](CCC4=CC(=O)CC[C@@]43C)[C@@H]1CC[C@@H]2n1c(=S)n(-c2ccccc2)c(=O)c2ccccc21 | Active | Active | Active | Active | 12.5 | Active | 17.5 | Active | 13.1 | – | Active | Active | Active | – | – | – | – | – |
| CC(=O)O[C@H]1CC[C@@]2(C)[C@@H](CC[C@@H]3[C@@H]2CC[C@]2(C)/C(=N/c4ccc(S(=O)(=O)N(CCO)c5ncccn5)cc4)CC[C@@H]32)C1 | Active | Active | Active | inactive | 7.5 | Active | 10 | Active | 14.7 | Active | Active | Active | Active | – | – | – | – | – |
| CC(=O)O[C@H]1CC[C@@]2(C)[C@@H](CC[C@@H]3[C@@H]2CC[C@]2(C)c4nc(CC#N)sc4C[C@@H]32)C1 | – | Active | Active | Active | 2.5 | Active | 2.9 | Active | 2.9 | Active | Active | – | – | 85 | 91 | 91 | 93 | Active |
| COc1cccc2c1C(=O)c1c(O)c3c(c(O)c1C2=O)C[C@@](O)(C(=O)CO)C[C@@H]3O[C@H]1C[C@H](N)[C@H](O)[C@H](C)O1 | – | – | Active | – | – | Active | – | – | – | – | Active | – | – | – | – | – | – | – |

Source: ChEMBL document CHEMBL1914409, “Cytotoxicity and gene expression profiles of novel synthesized steroid derivatives as chemotherapeutic anti-breast cancer agents” (Bioorg Med Chem, 2011)
